Columns and labels:
MOLT-3 = assay: Antileukemic activity against human leukemia MOLT-3(T-lineage ALL) cell line; assay type: functional, cell-based
Summary of the method: (§1)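 Cells treated with compounds in 96-well plates, incubated 48 h at 37 °C; cytotoxicity read by MTT assay; IC50 values calculated by curve fitting.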

NALM-6 = assay: Antileukemic activity against human leukemia NALM-6 (B-lineage ALL) cell line; assay type: functional, cell-based; summary of the method: as §1

| Structure (SMILES) | IC50 (MOLT-3) | IC50 (NALM-6) |
| --- | --- | --- |
| COc1cc2ncnc(Nc3ccc([As](=O)(O)O)cc3)c2cc1OC | > 100 µM | > 100 µM |
| COc1cc2ncnc(Nc3ccccc3[As](=O)(O)O)c2cc1OC | 55.6 µM | 46.6 µM |
| CSc1nccc(Nc2ccc(/N=N/c3ccc([As](=O)(O)O)cc3)cc2)n1 | 4.1 µM | 6.1 µM |
| O=[As](O)(O)c1ccc(/N=N/c2ccc(Nc3[nH]cnc4ncnc3-4)cc2)cc1 | 21.6 µM | 22.5 µM |
| COc1cc2ncnc(Nc3ccc(/N=N/c4ccc([As](=O)(O)O)cc4)cc3)c2cc1OC | 13.9 µM | 16.9 µM |
| O=[As](O)(O)c1ccc(/N=N/c2ccc(Nc3nc(C(Cl)(Cl)Cl)nc4ccccc34)cc2)cc1 | 2 µM | 1.1 µM |
| CSc1nccc(Nc2ccccc2[As](=O)(O)O)n1 | 2.3 µM | 1.5 µM |
| CSc1nccc(Nc2ccc([As](=O)(O)O)cc2)n1 | 9.1 µM | 5.6 µM |
| O=[As](O)(O)c1ccc(Nc2nc(C(Cl)(Cl)Cl)nc3ccccc23)cc1 | > 100 µM | > 100 µM |
| O=[As](O)(O)c1ccccc1Nc1nc(C(Cl)(Cl)Cl)nc2ccccc12 | > 100 µM | > 100 µM |
| Nc1ccc([As](=O)(O)O)cc1 [ARSANILIC ACID] |  | > 100 µM |

Reference: ChEMBL document CHEMBL1136574, “Organic phenyl arsonic acid compounds with potent antileukemic activity” (Bioorg Med Chem Lett, 2003)
